Assay results taken from ChEMBL document CHEMBL1123937, “(5Z)-7-(2,2-Dimethyl-4-phenyl-1,3-dioxan-cis-5-yl)heptenoi c acid: a specific thromboxane A2 receptor antagonist” (J Med Chem, 1987).
Blank lines part the entries; values can stand above or below the molecule they belong to.

How the values were obtained:
[1] = species: Cavia porcellus; assay: Compound was tested for the concentration that inhibited the bronchoconstriction induced by U 46619 for a period exceeding 2 h.; format: functional
[2] = species: Cavia porcellus; assay: Ability to antagonise the actions of crude SRSA on guinea pig ileum was determined; format: functional; conditions: read-out: pA2 (converted)
[3] = target: thromboxane A2 (TxA2) receptor (Cavia porcellus, UniProt A0A286Y4I8); assay: Ability to inhibit U-46,619-induced contraction of isolated strips of guinea pig tracheal chain, which is the measure of thromboxane receptor antagonism; format: functional; conditions: read-out: pA2 (converted)
[4] = species: Cavia porcellus; assay: Ability to inhibit relaxant effect of PGE-2 on guinea pig trachea was determined; format: functional; conditions: read-out: pA2 (converted)
[5] = species: Cavia porcellus; assay: Ability to inhibit the contractile effect of PGE-2 on guinea pig trachea; format: functional; conditions: read-out: pA2 (converted)
[6] = species: Cavia porcellus; assay: Inhibition of the response to PGE-2 in guinea pig ileum was determined; format: functional; conditions: read-out: pA2 (converted)
[7] = species: Homo sapiens; assay: Compound was tested for the concentration in human platelet -rich plasma that did not modify PGI-2 inhibition of ADP- induced aggregation.; format: functional
[8] = species: Homo sapiens; assay: Ability to inhibit aggregate formation in human platelets induced by arachidonic acid.; format: functional
[9] = species: Homo sapiens; assay: Ability to inhibit aggregate formation in human platelets induced by collagen; format: functional
[10] = species: Oryctolagus cuniculus; assay: Compound was tested for the antagonist serotonin- and norepinephrine-induced contractions of rabbit aorta.; format: functional
Outline: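 Rabbit aortic strips contracted with serotonin or norepinephrine and tested in the presence of the antagonist at concentrations up to 2×10^-5 M.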

[11] = species: Oryctolagus cuniculus; assay: Ability to inhibit the contractile effect of […] on rabbit aorta was determined; format: functional; conditions: read-out: pA2 (converted)
[12] = species: Oryctolagus cuniculus; assay: Ability to inhibit the contractile effect of PGE-2 on rabbit aorta was determined; format: functional; conditions: read-out: pA2 (converted)
[13] = species: Rattus norvegicus; assay: Inhibition of the response to […] in rat colon was determined; format: functional; conditions: read-out: pA2 (converted)
[14] = target: T1, Thromboxane A2 receptor (Rattus norvegicus, UniProt P34978); assay: Ability to inhibit U-46,619-induced contraction of isolated strips of rat aorta, which is the measure of thromboxane receptor antagonism; format: functional; conditions: read-out: pA2 (converted)
T1 sequence (P34978 whole entry): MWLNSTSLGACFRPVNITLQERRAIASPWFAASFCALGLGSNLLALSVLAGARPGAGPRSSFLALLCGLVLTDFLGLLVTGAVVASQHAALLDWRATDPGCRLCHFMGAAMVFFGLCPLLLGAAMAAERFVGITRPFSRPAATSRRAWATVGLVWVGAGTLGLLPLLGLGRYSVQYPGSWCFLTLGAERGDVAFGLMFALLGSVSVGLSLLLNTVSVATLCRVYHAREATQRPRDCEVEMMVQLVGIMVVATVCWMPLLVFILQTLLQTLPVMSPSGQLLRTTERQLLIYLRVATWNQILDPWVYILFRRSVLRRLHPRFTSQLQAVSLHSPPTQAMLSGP

[15] = species: Rattus norvegicus; assay: Ability to inhibit norepinephrine -induced contraction of isolated strips of rat aorta, […]; format: functional; conditions: read-out: pA2 (converted)
[16] = species: Rattus norvegicus; assay: Ability to inhibit the contractile effect of PGD-2 on rat aorta was determined; format: functional; conditions: read-out: pA2 (converted)
[17] = species: Cavia porcellus; assay: Ability to inhibit the contractile effect of PGF2-alpha on guinea pig trachea; conditions: read-out: pA2 (converted)
[18] = target: Thromboxane A2 receptor (Oryctolagus cuniculus); assay: Ability to inhibit U-46,619-induced contraction of isolated strips of rabbit thoracic aorta, which is the measure of thromboxane receptor antagonism; conditions: read-out: pA2 (converted)

- Kb [3]: 0.263 µM
- Kb [14]: 0.145 µM
- Kb [18]: 0.501 µM
Structure (SMILES): CC1(C)OC[C@@H](C/C=C\CCCC(=O)O)[C@@H](c2ccccc2)O1
- Activity [1]: 5 mg/kg
- Kb [2]: > 20 µM
- Kb [4]: > 20 µM
- Kb [5]: 10.5 µM
- Kb [6]: > 20 µM
- Concentration [7]: 100 µM
- KB [8]: 1.42e-05
- KB [9]: 9.12e-06
- Concentration [10]: 20 µM
- Kb [11]: 1.62 µM
- Kb [12]: 6.76 µM
- Kb [13]: > 20 µM
- Kb [15]: > 20 µM
- Kb [16]: 1.95 µM
- Kb [17]: 11.2 µM

- Kb [18]: > 20 µM
Structure (SMILES): O=C(O)CCC/C=C\C[C@H]1COCO[C@@H]1c1ccccc1

- Kb [18]: > 20 µM
Structure (SMILES): CC1(C)OC[C@H](C/C=C\CCCC(=O)O)[C@@H](c2ccccc2)O1

- Kb [18]: 0.501 µM
Structure (SMILES): O=C(O)CCC/C=C\C[C@@H]1COCO[C@@H]1c1ccccc1
